Results reported in article PMC10746523 (iScience, 2023).
Read-outs that look alike come from different tables or passages of the source.

Key:
[1] = Determination of pKa by UV-Vis absorbance; type: physicochemical; conditions: MES and Tris buffers of different pH, pH 5.2
[2] = pH dependence of fluorescence intensity; type: physicochemical; conditions: 405/475 nm; 1 µM
[3] = Photophysical characterization and relative fluorescence quantum yield; type: physicochemical; conditions: for Quantum Yield (relative fluorescence quantum yield, ΦFrel): ethanol, standard coumarin 343, 405/475 nm
Procedure, shortened: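 Relative quantum yield in ethanol: absorbance at 405 nm and fluorescence at ex/em 405/475 nm were measured for samples and for the coumarin 343 reference (Q_r 0.63 in ethanol). The refractive-index ratio was taken as 1.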

[4] = Microplate time- and pH-dependent fluorescence response to ONOO−; conditions: probe 1 μM, ONOO− 600 μM
Procedure, shortened: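 Water-soluble probe (1 μM) was treated with ONOO⁻ (600 μM) in 50 mM MES (pH 5.8) or 50 mM Tris (pH 6.8, 7.8, 8.8). Fluorescence (ex/em 405/475 nm) was read on a microplate reader over time and expressed relative to untreated samples at t = 0 min.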

PCLS = experiment: Confocal imaging of PCLS exposed to nitrogen mustard; type: cell-based, mice; conditions: 75 μM TEG-TC-ONOO–, compared to 75 μM LNPs with ∼4 μM DPPC-TC-ONOO–
[5] = Solubility, stated in words; type: physicochemical; conditions: aqueous media and buffers
[6] = Selectivity against RONS, microplate F/F0; conditions: for F/F0: probe 1 μM
Procedure, shortened: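 Probe (1 μM final, from a 100 μM DMSO stock) was mixed with each RONS (estimated 600 μM) in 50 mM Tris pH 7.5 containing 600 μM EDTA. HO· was generated in situ from Fe(ClO₄)₂ plus H₂O₂ (36 mM), and ¹O₂ from NaOCl plus H₂O₂. Plate fluorescence (405/475 nm) was read at 1 and 60 min; F/F₀ = 60-min reading over t₀.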

[7] = Competitive oxidation assay with the ketone 1; conditions: ketone 1 (600 μM) alone treated with ONOO− (600 μM), Tris pH 7.5
Procedure, shortened: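 Ketone-competition variant of the microplate assay in 50 mM Tris pH 7.5: ketone competitor (600 μM) with ONOO⁻ (600 μM), alone or added after the probe (1 μM) had been pre-mixed 5 min with ONOO⁻ (600 μM). Probe plus ONOO⁻ without competitor was run in parallel. Fluorescence (ex/em 405/475 nm) was followed over time.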

[8] = in ethanol, cited from earlier work
[9] = cited from earlier work

For O=c1oc2cc(O)ccc2cc1-n1cc(COCCOCCOCCO)nn1 [TEG-TC, 7-hydroxy-3-(4-((2-(2-(2-hydroxyethoxy)ethoxy)ethoxy)methyl)-1H-1,2,3-triazol-1-yl)-2H-chromen-2-one], the pKa [1] was 7.1 ± 0.1, the “fluorescence signal intensity at pH 7.5–8.8 relative to pH 5.8” value [2] was 18- to 20 fold and the Brightness [3] was 10305. The “Extinction Coefficient” value [3] was 15613 M⁻¹ cm⁻¹, the “Max Em” value [3] was 471.4 nm and the “Max Ex” value [3] was 397.0 nm. For the same compound, the Relative brightness [3] was 41.1 and the “Quantum Yield (relative fluorescence quantum yield, ΦFrel)” value [3] was 0.66.
With O=C(Oc1ccc(CCC(=O)C(F)(F)F)cc1)Oc1ccc2cc(-n3cc(COCCOCCOCCO)nn3)c(=O)oc2c1 [TEG-TC-ONOO^–, 3-(4-((2-(2-(2-hydroxyethoxy)ethoxy)ethoxy)methyl)-1H-1,2,3-triazol-1-yl)-2-oxo-2H-chromen-7-yl (4-(4,4,4-trifluoro-3-oxobutyl)phenyl) carbonate] the fluorescence generation ([4]; pH 5.8 and 6.8) was “little or no fluorescence generation”, the “fluorescence relative to untreated sample (t = 0 min)” value ([4]; pH 7.8, until 30 min) was “up to 6.5 times” and the “fluorescence relative to untreated sample (t = 0 min)” value ([4]; pH 8.8, until 30 min) was no more than 8 times. For the same compound, the “signal within PCLS exposed to NM (405 nm excitation)” value (PCLS) was “considerably weak signals”, the solubility [5] was “highly soluble” and the “relative fluorescence enhancement for ONOO− compared to the other RONS” value [6] was roughly 36 fold. The “fluorescence intensity stronger than background” value ([6]; H2O2 600 μM, 60 min) was 16%, the F/F0 ([6]; H2O2 600 μM, 60 min) was 1.16 and the increase in fluorescence ([6]; ONOO− 600 μM, 60 min) was roughly 570%. For the same compound, the F/F0 ([6]; ONOO− 600 μM, 60 min) was 6.69, the increase in fluorescence ([6]; absence of a redox species, 60 min) was 13% and the F/F0 ([6]; absence of a redox species, 60 min, Tris pH 7.5) was 1.13. For the same compound, the change in fluorescence ([6]; species other than ONOO−, 600 μM, 60 min) was “only negligible levels of change in fluorescence”, the F/F0 ([6]; ·NO 600 μM, 60 min) was 1.03 and the Brightness [3] was 358. For the same compound, the “Extinction Coefficient” value [3] was 4475 M⁻¹ cm⁻¹, the “Max Em” value [3] was 472.0 nm and the “Max Ex” value [3] was 400.0 nm. The Relative brightness [3] was 1.4 and the “Quantum Yield (relative fluorescence quantum yield, ΦFrel)” value [3] was 0.08.
In the case of O=C(CCc1ccc(O)cc1)C(F)(F)F [Compound 1, 1,1,1-trifluoro-4-(4-hydroxyphenyl)butan-2-one], the fluorescence generation [7] is reported as “no fluorescence”.
In the case of O=C(O)c1cc2cc3c4c(c2oc1=O)CCCN4CCC3 [coumarin 343], the “absolute fluorescence quantum yield (ΦF)” value [8] is listed as 0.63 and the “quantum yield of reference standard (Qr)” value ([8]; ref Sigma Aldrich) is listed as 0.63.
In the case of O=NOO [ONOOH, peroxynitrous acid], the chemical half-life [9] is listed as 0.63 s, the pKa [9] is listed as 6.8 and the biological half-life ([9]; estimated, depends on concentration of biological targets) is listed as 10–20 ms.
